Measured values published in ChEMBL document CHEMBL4680104, “Structure-Based Optimization of Small-Molecule Inhibitors for the β-Catenin/B-Cell Lymphoma 9 Protein-Protein Interaction” (J Med Chem, 2018).
Calls of active or inactive are those of the source. No cut-off for these calls is given here.

Assays:
[1] = target: beta-catenin-B-cell lymphoma 9 protein complex (Homo sapiens) (UniProt P35222+O00512); experiment: Inhibition of protein interaction between beta-catenin (unknown origin)/BCL9 in HEK293 cells transfected with beta-catenin assessed as reduction in Wnt/beta-catenin transactivation incubated for 24 hrs by Wnt-responsive FOP-Flash luciferase reporter assay; type: cell-based
How it was run: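 HEK293 cells were cotransfected using FuGENE6 with 45 ng TOPFlash or FOPFlash reporter, 135 ng pcDNA3.1-β-catenin and 20 ng pCMV-RL normalization reporter. After 24 h in DMEM with 10% FBS at 37 °C, inhibitors or DMSO were added for 24 h. Reporter activity was read with a dual luciferase system, normalized, and compared with DMSO-treated cells. Triplicate.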

HCT-116 = experiment: Cytotoxicity in human HCT-116 cells assessed as reduction in cell viability incubated for 72 hrs by MTS assay; type: functional, cell-based; settings: HCT-116, 72 h
How it was run: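 Cells seeded at 5 × 10^3 cells/well, kept overnight at 37 °C, then exposed to inhibitors at various concentrations for 72 h. Viability read with a freshly mixed PMS (0.92 mg/mL) : MTS (2 mg/mL) reagent at 1:19, incubated 3 h at 37 °C, A490 measured. […] Triplicate; mean ± SD.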

SW480 = experiment: Cytotoxic activity in human SW480 cells at 50 to 100 uM incubated for 4 hrs by LDH release assay; type: cell-based; settings: sw480, 4 h, dose 50-100 µM
How it was run: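 SW480 cells were seeded at 2 × 10^4 cells/well and kept overnight at 37 °C. They were then exposed to a range of inhibitor concentrations for 4 h. LDH in the culture supernatant was measured with a diagnostic kit by absorbance at 490 nm. Percent cytotoxicity was calculated from experimental release against maximum release, with background subtracted. Run in triplicate.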

With Cl.Cl.O=C(Nc1ccc(O[C@H]2CCNC2)c(-c2ccc(F)cc2)c1)c1ccc(O[C@H]2CCNC2)c(-c2ccc3ccsc3c2)c1 the inhibition [1] was “Active”, the IC50 (HCT-116) was 7.5 µM and the Activity (SW480) was “Toxic”.

With Cc1cc(F)ccc1-c1cc(NC(=O)c2ccc(O[C@H]3CCNC3)c(-c3ccc(F)c(F)c3)c2)ccc1O[C@H]1CCNC1.Cl.Cl the inhibition [1] was “Active”, the IC50 (HCT-116) was 5.6 µM and the Activity (SW480) was “Toxic”.

In the case of Cl.Cl.O=C(Nc1ccc(O[C@H]2CCNC2)c(-c2ccc(F)cc2)c1)c1ccc(O[C@H]2CCNC2)c(C2CCC(C(F)(F)F)CC2)c1 (some centres undefined), the inhibition [1] is reported as “Active”, the IC50 (HCT-116) is reported as 5.6 µM and the Activity (SW480) is reported as “Toxic”.

For Cl.Cl.O=C(Nc1ccc(O[C@@H]2CCNC2)c(-c2cccc(-c3nn[nH]n3)c2)c1)c1ccc(O[C@H]2CCNC2)c(-c2ccc(F)c(F)c2)c1, the inhibition [1] was “inactive” and the IC50 (HCT-116) was 55 µM.

With Cl.Cl.O=C(Nc1ccc(O[C@H]2CCNC2)c(-c2ccc(F)cc2)c1)c1ccc(O[C@H]2CCNC2)c(-c2ccc3cc(F)ccc3c2)c1 the inhibition [1] was “Active”, the IC50 (HCT-116) was 5.6 µM and the Activity (SW480) was “Toxic”.

In the case of Cl.Cl.O=C(Nc1ccc(O[C@H]2CCNC2)c(-c2ccc(F)cc2)c1)c1cnc(O[C@H]2CCNC2)c(-c2ccc(F)c(F)c2)c1, the inhibition [1] is reported as “Active”, the IC50 (HCT-116) is reported as 8.7 µM and the Activity (SW480) is reported as “Toxic”.

Cl.Cl.O=C(Nc1ccc(O[C@H]2CCNC2)c(-c2ccc(F)cc2)c1)c1ccc(O[C@H]2CCNC2)c(-c2ccc(F)c(F)c2)c1 was tested, and the inhibition [1] was “Active” and the Activity (SW480) was “Toxic”.
